Reference: ChEMBL document CHEMBL3085701, “Optimization of novel indole-2-carboxamide inhibitors of neurotropic alphavirus replication” (J Med Chem, 2013)

Key:
[1] = system: Western equine encephalitis virus; assay: Antiviral activity against Western equine encephalomyelitis virus infected in human BE(2)-C cells assessed as inhibition of viral RNA replication after 18 to 20 hrs by luciferase reporter gene assay; format: functional, cell-based
[2] = Cytotoxicity against human BE(2)-C cells after 18 to 20 hrs by MTT assay; format: cell-based
[3] = biological target: MDR1 (ABCB1, P-glycoprotein) (Homo sapiens, UniProt P08183); assay: Inhibition of human MDR1 expressed in MDCK2 cells assessed as increase of rhodamine 123 uptake at 30 uM up to 240 mins relative to control; format: ADME, cell-based, MDCK-II; conditions: MDCK2 cells expressing human MDR1, probe rhodamine 123
In short: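 Confluent MDR1-MDCKII cells (human Pgp-transfected) given fresh DMEM with 10 μM rhodamine 123, plus vehicle, tariquidar (5 μM) or compound (30 μM). Uptake at 37°C from 1 to 240 min, stopped by ice-cold PBS washes. Fluorescence read at ex 525/em 560-640 nm. Result expressed as % of same-day tariquidar effect, (Cav−Cveh)*100/(Ctar−Cveh). Triplicates on ≥3 occasions.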

[4] = Kinetic solubility of the compound; format: physicochemical
[5] = Cytotoxicity against human BE(2)-C cells assessed as cell viability at 25 uM after 24 hrs by MTT assay relative to control; format: cell-based; conditions: read-out: Activity
[6] = system: Fort Morgan virus; assay: Antiviral activity against Fort Morgan virus infected in human BE(2)-C cells assessed as reduction of viral titer at 25 uM after 24 hrs by plaque reduction assay (reference value: 47.1 +/- 10.5 x 10^6 pfu/ml); format: functional
[7] = Half life in Balb-C mouse liver microsomes; format: ADME, Microsome
In short: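 Compound incubated with Balb-C mouse liver microsomes, and half-life determined for oxidative metabolism. Values are means of ≥2 independent incubations.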

Chain of MDR1 (ABCB1, P-glycoprotein) (P08183 whole entry): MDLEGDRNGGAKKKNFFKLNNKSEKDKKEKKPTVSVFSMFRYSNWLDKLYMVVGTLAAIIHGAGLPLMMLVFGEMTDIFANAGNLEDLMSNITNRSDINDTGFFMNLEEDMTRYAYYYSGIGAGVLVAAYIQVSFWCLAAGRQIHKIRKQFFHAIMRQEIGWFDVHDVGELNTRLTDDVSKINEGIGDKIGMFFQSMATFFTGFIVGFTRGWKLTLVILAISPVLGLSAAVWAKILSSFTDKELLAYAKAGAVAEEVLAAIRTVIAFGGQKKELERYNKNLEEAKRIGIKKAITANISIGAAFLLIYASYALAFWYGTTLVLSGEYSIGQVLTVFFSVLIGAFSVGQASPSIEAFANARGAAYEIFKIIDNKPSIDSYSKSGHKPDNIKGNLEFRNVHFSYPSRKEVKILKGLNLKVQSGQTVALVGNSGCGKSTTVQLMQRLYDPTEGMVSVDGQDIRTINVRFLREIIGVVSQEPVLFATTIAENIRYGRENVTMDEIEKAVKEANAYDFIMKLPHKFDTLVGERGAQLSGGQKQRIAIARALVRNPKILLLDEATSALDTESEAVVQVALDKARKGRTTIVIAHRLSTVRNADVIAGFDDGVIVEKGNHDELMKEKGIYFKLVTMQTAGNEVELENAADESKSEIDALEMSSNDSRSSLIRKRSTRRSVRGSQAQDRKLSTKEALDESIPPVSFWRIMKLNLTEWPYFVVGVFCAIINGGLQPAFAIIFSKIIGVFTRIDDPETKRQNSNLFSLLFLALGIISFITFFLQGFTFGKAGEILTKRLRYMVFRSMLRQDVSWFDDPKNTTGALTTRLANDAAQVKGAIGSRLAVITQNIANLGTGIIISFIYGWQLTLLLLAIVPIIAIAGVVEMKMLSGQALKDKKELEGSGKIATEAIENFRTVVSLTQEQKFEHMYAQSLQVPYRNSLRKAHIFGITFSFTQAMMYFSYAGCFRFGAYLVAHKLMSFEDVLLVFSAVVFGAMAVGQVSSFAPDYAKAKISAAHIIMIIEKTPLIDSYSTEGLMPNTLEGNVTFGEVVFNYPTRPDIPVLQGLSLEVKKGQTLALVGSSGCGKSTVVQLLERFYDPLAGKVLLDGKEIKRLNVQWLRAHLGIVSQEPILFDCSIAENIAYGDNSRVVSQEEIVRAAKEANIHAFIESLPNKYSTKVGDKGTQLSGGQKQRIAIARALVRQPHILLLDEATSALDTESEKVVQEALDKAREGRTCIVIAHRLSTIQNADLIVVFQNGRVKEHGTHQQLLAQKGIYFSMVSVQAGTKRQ

SMILES | IC50 [1] [µM] | CC50 ([2]; BE(2)-C cells) [µM] | inhibition at 4 h, 30 µM [3] [%] | CC50 ([2]; be(2)-c) [µM] | further results
O=C(NCc1ccco1)C1CCN(C(=O)c2cc3sccc3n2Cc2ccc(F)cc2)CC1 | 23.7 | – | – | – | –
O=C(NCc1ccncc1)C1CCN(C(=O)c2cc3ccccc3n2Cc2ccc(Cl)cc2)CC1 | 6.8 | > 100 | 25.9 | – | Kinetic_solubility [4]: 31 µM
O=C(NCc1cccnc1)C1CCN(C(=O)c2cc3ccccc3n2Cc2ccc(Cl)cc2)CC1 | 11.4 | – | – | – | –
O=C(NCCc1ccncc1)C1CCN(C(=O)NCCc2ccc(Cl)cc2)CC1 | 40.9 | > 100 | – | – | Kinetic_solubility [4]: 250 µM
Cn1c(C(=O)N2CCC(C(=O)NCCc3ccncc3)CC2)cc2ccccc21 | > 50 | > 50 | – | – | –
O=C(NCCc1ccncc1)C1CCN(C(=O)c2cc3ccccc3n2Cc2ccccc2)CC1 | 1.6 | – | 11.7 | 45.6 | viability at 24 h, 25 µM [5]: 79.4%; Activity [6]: 6.8 ×10⁶ PFU/ml; t1/2 [7]: 77.9 min; Kinetic_solubility [4]: 31 µM
O=C(NCCc1ccncc1)C1CCN(C(=O)c2cc3ccc(F)cc3n2Cc2ccc(Cl)cc2)CC1 | 0.6 | – | 30.8 | 43.1 | viability at 24 h, 25 µM [5]: 69.2%; Activity [6]: 1.6 ×10⁶ PFU/ml
O=C(NCCc1ccncc1)C1CCN(C(=O)c2cc3cc(F)ccc3n2Cc2ccc(Cl)cc2)CC1 | 0.9 | – | 42.6 | 52.5 | Kinetic_solubility [4]: 31 µM
O=C(NCCc1ccncc1)C1CCN(C(=O)c2cc(F)cn2Cc2ccc(Cl)cc2)CC1 | 0.9 | – | – | 8 | Kinetic_solubility [4]: 125 µM
CC(C)c1ccc(CCNC(=O)C2CCN(C(=O)c3cc4ccccc4n3Cc3ccc(Cl)cc3)CC2)cc1 | 10.8 | – | – | 27.2 | –
O=C(c1cc2ccccc2n1Cc1ccc(Cl)cc1)N1CCC(C(=O)N2CCC[C@H]2CO)CC1 | 30.6 | – | – | 98.9 | –
CN(C)C(=O)C1CCN(C(=O)c2cc3ccccc3n2Cc2ccc(Cl)cc2)CC1 | 10.5 | > 100 | 23.2 | – | Kinetic_solubility [4]: 62 µM
O=C(c1cc2ccccc2n1Cc1ccc(Cl)cc1)N1CCC(C(=O)N2CCCC2)CC1 | 22.2 | – | – | 65.6 | –
O=C(c1cc2ccccc2n1Cc1ccc(Cl)cc1)N1CCC(C(=O)N2CCOCC2)CC1 | 12.8 | > 100 | – | – | –
CN(Cc1ccccc1)C(=O)C1CCN(C(=O)c2cc3ccccc3n2Cc2ccc(Cl)cc2)CC1 | 16.9 | – | – | 87 | –
CN(Cc1ccccc1)C(=O)C1CCN(C(=O)c2cc3ccccc3n2Cc2ccc([N+](=O)[O-])cc2)CC1 | 61.3 | > 100 | – | – | –
CN(Cc1ccccc1)C(=O)C1CCN(C(=O)c2cc3ccccc3n2Cc2ccc(C#N)cc2)CC1 | 95.9 | > 100 | – | – | –
COc1ccc(Cn2c(C(=O)N3CCC(C(=O)N(C)Cc4ccccc4)CC3)cc3ccccc32)cc1 | 16.5 | – | – | 99.2 | –
CC(=O)n1c(C(=O)N2CCC(C(=O)N(C)Cc3ccccc3)CC2)cc2ccccc21 | > 50 | > 50 | – | – | –
COCCn1c(C(=O)N2CCC(C(=O)N(C)Cc3ccccc3)CC2)cc2ccccc21 | > 50 | > 50 | – | – | –
CC(C)Cn1c(C(=O)N2CCC(C(=O)N(C)Cc3ccccc3)CC2)cc2ccccc21 | 27.9 | – | – | 58.2 | –
CN(Cc1ccccc1)C(=O)C1CCN(C(=O)c2cc3ccccc3n2Cc2ccccc2)CC1 | 17 | – | – | 64.8 | –

SMILES | IC50 [1] [µM] | CC50 ([2]; BE(2)-C cells) [µM] | inhibition at 4 h, 30 µM [3] [%] | CC50 ([2]; be(2)-c) [µM] | further results
CN(Cc1ccccc1)C(=O)C1CCN(C(=O)c2cc3ccccc3n2Cc2ccncc2)CC1 | 24.2 | – | – | 80.3 | –
CN(Cc1ccccc1)C(=O)C1CCN(C(=O)c2cc3ccccc3n2Cc2ccc(C(F)(F)F)cc2)CC1 | 35.1 | – | – | 90.3 | –
O=C(NCCc1ccncc1)C1CCN(C(=O)c2nccn2Cc2ccc(Cl)cc2)CC1 | > 50 | > 50 | 0.13 | – | solubility kinetic ([4]; read-out: Kinetic_solubility): > 500 µM
O=C(NCCc1ccncc1)C1CCN(C(=O)c2nc3ccccc3n2Cc2ccc(Cl)cc2)CC1 | 4.1 | – | 6.9 | 74.6 | viability at 24 h, 25 µM [5]: 69.7%; Activity [6]: 16.4 ×10⁶ PFU/ml; t1/2 [7]: 43 min; Kinetic_solubility [4]: 63 µM
O=C(NCc1ccccc1)C1CCN(C(=O)c2cc3ccccc3n2Cc2ccc(Cl)cc2)CC1 | 15.6 | – | – | – | –
C[C@@H](NC(=O)C1CCN(C(=O)c2cc3ccccc3n2Cc2ccc(Cl)cc2)CC1)c1ccncc1 | 0.6 | – | 35.9 | 92.3 | viability at 24 h, 25 µM [5]: 65.5%; Activity [6]: 6.4 ×10⁶ PFU/ml; t1/2 [7]: 23.4 min
CN1CCN(C(=O)C2CCN(C(=O)c3cc4ccccc4n3Cc3ccc(Cl)cc3)CC2)CC1 | 31.4 | – | – | 75.6 | –
CN1CCC(CNC(=O)C2CCN(C(=O)c3cc4ccccc4n3Cc3ccc(Cl)cc3)CC2)CC1 | > 50 | > 50 | – | – | –
Cn1ccc(CNC(=O)C2CCN(C(=O)c3cc4ccccc4n3Cc3ccc(Cl)cc3)CC2)n1 | 76.9 | > 100 | – | – | –
Cn1cnc(CNC(=O)C2CCN(C(=O)c3cc4ccccc4n3Cc3ccc(Cl)cc3)CC2)c1 | > 50 | > 50 | – | – | –
O=C(NCCc1cccnc1)C1CCN(C(=O)c2cc3ccccc3n2Cc2ccc(Cl)cc2)CC1 | 5.3 | – | 30.1 | 39.4 | –
O=C(NCCc1ccccn1)C1CCN(C(=O)c2cc3ccccc3n2Cc2ccc(Cl)cc2)CC1 | 22.4 | – | 21.9 | 86.2 | –
O=C(NCCCc1ccncc1)C1CCN(C(=O)c2cc3ccccc3n2Cc2ccc(Cl)cc2)CC1 | 31.9 | – | 35.2 | 71.5 | Kinetic_solubility [4]: 16 µM
CC(CNC(=O)C1CCN(C(=O)c2cc3ccccc3n2Cc2ccc(Cl)cc2)CC1)c1ccncc1 (stereo unspecified) | 1.7 | – | 25.4 | 98.2 | viability at 24 h, 25 µM [5]: 74%; Activity [6]: 13.3 ×10⁶ PFU/ml
CC(C)(Cc1ccncc1)NC(=O)C1CCN(C(=O)c2cc3ccccc3n2Cc2ccc(Cl)cc2)CC1 | 19.3 | 43.6 | – | – | –
CN(CCc1ccncc1)C(=O)C1CCN(C(=O)c2cc3ccccc3n2Cc2ccc(Cl)cc2)CC1 | 1.6 | – | 72 | 47.9 | –
O=C(NCC1COc2cnccc21)C1CCN(C(=O)c2cc3ccccc3n2Cc2ccc(Cl)cc2)CC1 (stereo unspecified) | 3.6 | – | 47 | 75.8 | –
O=C(NCCn1ccnc1)C1CCN(C(=O)c2cc3ccccc3n2Cc2ccc(Cl)cc2)CC1 | 4.9 | – | 15.1 | 99.6 | viability at 24 h, 25 µM [5]: 70.3%; Activity [6]: 15.8 ×10⁶ PFU/ml; t1/2 [7]: 14.3 min; Kinetic_solubility [4]: 31 µM
COc1cccc(CCNC(=O)C2CCN(C(=O)c3cc4ccccc4n3Cc3ccc(Cl)cc3)CC2)c1 | 11.1 | > 100 | – | – | –
O=C(NCCc1ccc(F)cc1)C1CCN(C(=O)c2cc3ccccc3n2Cc2ccc(Cl)cc2)CC1 | 21.4 | – | – | 18.6 | –
COc1ccc(CCNC(=O)C2CCN(C(=O)c3cc4ccccc4n3Cc3ccc(Cl)cc3)CC2)cc1 | 15.5 | – | – | 11.3 | –
O=C(NCCc1ccc(Cl)cc1)C1CCN(C(=O)c2cc3ccccc3n2Cc2ccc(Cl)cc2)CC1 | 8.1 | – | – | 40.4 | –
